Laboratory results as given in ChEMBL document CHEMBL3407479, “Structure-activity relationship for the oxadiazole class of antibiotics” (J Med Chem, 2015).
In brackets after ≈: the same amount, converted by molar mass. Activity calls are given as the source filed them. The calls are words filed in the database; no cut-off is given here.

How the values were obtained:
Bacillus cereus = assay: Antibacterial activity against Bacillus cereus ATCC 13061 after 16 to 20 hrs by broth microdilution method; format: functional
Streptococcus pyogenes = assay: Antibacterial activity against Streptococcus pyogenes ATCC 49399 after 16 to 20 hrs by broth microdilution method; format: functional
[1] = Plasma protein binding in human at 10 uM after 6 hrs by equilibrium dialysis assay; format: ADME, cell-free
[2] = Clearance in ICR mouse at 20 mg/kg, iv; format: ADME, organism-based; parameters: dose 20 mg/kg, route intravenous; settings: in vivo
[3] = tested on: Staphylococcus haemolyticus; assay: Antibacterial activity against Staphylococcus haemolyticus ATCC 29970 after 16 to 20 hrs by broth microdilution method; format: functional
Staphylococcus aureus [4] = assay: Antibacterial activity against methicillin-resistant Staphylococcus aureus ATCC 27660 in iv dosed ICR mouse peritonitis infection model assessed as survival rate administered at 0.5 and 7.5 hrs post infection; format: functional; settings: ATCC 27660, iv
Mus musculus [5] = assay: AUC (0 to 24 hrs) in ICR mouse at 20 mg/kg, iv; format: ADME, organism-based, Plasma; parameters: time < 24 hr, dose 20 mg/kg, route intravenous; settings: in vivo
[6] = Cmax in ICR mouse at 20 mg/kg, po; format: ADME, organism-based; parameters: dose 20 mg/kg, route oral; settings: in vivo
[7] = Volume of distribution in ICR mouse at 20 mg/kg, iv; format: ADME, organism-based; parameters: dose 20 mg/kg, route intravenous; settings: in vivo
[8] = tested on: Staphylococcus epidermidis; assay: Antibacterial activity against Staphylococcus epidermidis ATCC 35547 after 16 to 20 hrs by broth microdilution method; format: functional
Enterococcus faecium [9] = assay: Antibacterial activity against Enterococcus faecium NCTC 7171 after 16 to 20 hrs by broth microdilution method; format: functional
Staphylococcus aureus [10] = assay: Antibacterial activity against methicillin-resistant Staphylococcus aureus ATCC 27660 in ICR mouse peritonitis infection model assessed as survival rate at 20 mg/kg, iv administered at 0.5 and 7.5 hrs post infection measured for 48 hrs; format: functional, organism-based; parameters: dose 20 mg/kg
Summary of the method: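 Female ICR mice, 6–8 weeks, ~20 g, n = 6 per group. Bacteria at 10^8 cfu/mL mixed 1:1 with 10% mucin just before use; 0.5 mL given ip (final 5×10^7 cfu/mL, 5% mucin). Compound at 20 mg/kg iv by tail vein, twice, at 30 min and 7.5 h post-infection. […] Survivors counted at 48 h.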

[11] = Primary phase half life in ICR mouse at 20 mg/kg, iv; format: ADME, organism-based; parameters: dose 20 mg/kg, route intravenous; settings: in vivo, read-out: alphat1/2
Staphylococcus aureus [12] = assay: Antibacterial activity against methicillin-sensitive Staphylococcus aureus ATCC 29213 after 16 to 20 hrs by broth microdilution method; format: functional
[13] = Elimination half life in ICR mouse at 20 mg/kg, po; format: ADME, organism-based; parameters: dose 20 mg/kg, route oral; settings: in vivo, read-out: beta t1/2 (converted)
[14] = AUC (0 to infinity) in ICR mouse at 20 mg/kg, iv; format: ADME, organism-based; parameters: time infinity, dose 20 mg/kg, route intravenous; settings: plasma
Staphylococcus aureus [15] = assay: Bactericidal activity against methicillin-sensitive Staphylococcus aureus ATCC 29213 after 48 hrs; format: functional; settings: ATCC 29213, 48 h
[16] = Distribution phase half life in ICR mouse at 20 mg/kg, po; format: ADME, organism-based; parameters: dose 20 mg/kg, route oral; settings: in vivo, read-out: alphat1/2 (converted)
Staphylococcus aureus [17] = assay: Antibacterial activity against methicillin-resistant Staphylococcus aureus ATCC 27660 in po dosed ICR mouse peritonitis infection model assessed as survival rate administered at 1 hr post infection; format: functional; settings: ATCC 27660, po
Summary of the method: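 Female ICR mice, 6–8 weeks, given 0.5 mL ip of S. aureus (final 5×10^7 cfu/mL in 5% mucin). Six mice per dose level; a single oral dose at 1 h post-infection.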

Enterococcus faecalis = assay: Antibacterial activity against vancomycin-resistant Enterococcus faecalis 99 clinical isolate after 16 to 20 hrs by broth microdilution method; format: functional
Staphylococcus aureus [18] = assay: Antibacterial activity against vancomycin/methicillin-resistant Staphylococcus aureus VRS1 clinical isolate after 16 to 20 hrs by broth microdilution method; format: functional
Staphylococcus aureus [19] = assay: Antibacterial activity against methicillin-resistant Staphylococcus aureus ATCC 27660 in po dosed ICR mouse peritonitis infection model assessed as survival rate administered at 0.5 and 7.5 hrs post infection; format: functional; settings: ATCC 27660, po
[20] = Tmax in ICR mouse at 20 mg/kg, po; format: ADME, organism-based; parameters: dose 20 mg/kg, route oral; settings: in vivo
HepG2 = assay: Cytotoxicity against human HepG2 cells assessed as cell viability after 16 hrs by XTT assay; format: cell-based; settings: HepG2, 16 h
Summary of the method: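 HepG2 cells were run in triplicate in an XTT viability assay. IC50 was derived from the concentration–response data.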

Mus musculus [21] = assay: AUC (0 to 24 hrs) in ICR mouse at 20 mg/kg, po; format: ADME, organism-based, Plasma; parameters: time < 24 hr, dose 20 mg/kg, route oral; settings: in vivo
[22] = AUC (0 to infinity) in ICR mouse at 20 mg/kg, po; format: ADME, organism-based; parameters: time infinity, dose 20 mg/kg, route oral; settings: plasma
[23] = Terminal half life in ICR mouse at 20 mg/kg, iv; format: ADME, organism-based; parameters: dose 20 mg/kg, route intravenous; settings: in vivo, read-out: beta t1/2 (converted)
Streptococcus oralis = assay: Antibacterial activity against Streptococcus oralis ATCC 9811 after 16 to 20 hrs by broth microdilution method; format: functional
Enterococcus faecium [24] = assay: Ratio of MBC to MIC for Enterococcus faecium NCTC 7171; format: functional

Compound FC(F)(F)c1ccc(Oc2ccc(-c3noc(-c4ccc5[nH]ccc5c4)n3)cc2)cc1 has an MIC (Bacillus cereus) of 16 µg/mL (≈ 38 µM), an MIC (Streptococcus pyogenes) of 64 µg/mL (≈ 152 µM) and a PPB [1] of 98.2%. The clearance [2] was 5.68 mL/min/kg, the MIC [3] was 8 µg/mL (≈ 19 µM) and the ED50 (Staphylococcus aureus [4]) was 7.6 mg/kg. For the same compound, the AUC (Mus musculus [5]) was 3140 µg·min/mL, the Cmax [6] was 2340 ng/mL and the Vd [7] was 4.73 L/kg. For the same compound, the MIC [8] was 4 µg/mL (≈ 9.49 µM), the MIC (Enterococcus faecium [9]) was 2 µg/mL (≈ 4.75 µM) and the Activity (Staphylococcus aureus [10]) was “Active”. It also gave a half-life [11] of 32.4 s, an MIC (Staphylococcus aureus [12]) of 2 µg/mL (≈ 4.75 µM) and a half-life [13] of 18.6 h. The AUC(0-inf) [14] was 58700 ng·h/mL, the MBC (Staphylococcus aureus [15]) was 2 µg/mL (≈ 4.75 µM) and the half-life [16] was 15.9 h. The ED50 (Staphylococcus aureus [17]) was 3.1 mg/kg, the MIC (Enterococcus faecalis) was 16 µg/mL (≈ 38 µM) and the MIC (Staphylococcus aureus [18]) was 1 µg/mL (≈ 2.37 µM). It also gave an ED50 (Staphylococcus aureus [19]) of 1.7 mg/kg, a Tmax [20] of 6 h and an IC50 (HepG2) of 75.7 µg/mL (≈ 180 µM). It also gave an AUC (Mus musculus [21]) of 3060 µg·min/mL, an AUC(0-inf) [22] of 67700 ng·h/mL and a half-life [23] of 9.6 h. The MIC (Streptococcus oralis) was 128 µg/mL (≈ 304 µM) and the Ratio (Enterococcus faecium [24]) was 2.
